# Laboratory results taken from PubChem BioAssay.
# Active and inactive are the calls of the source.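 The calls were made as follows, unless noted: active = viability loss from added drug above about 55%, and viability with drug at most 40%, in both replicates (limit read from the data, passing the limit was not always enough); inconclusive = both conditions met in only one replicate; inactive = neither replicate meets both conditions.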
# Legend:
# [1] = reduced viability of SK-BR-3 breast cancer cells – cell-based, 24 h, human, pilot screen (AID 572;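 active = viability at or below 10% of carrier control in both of two separate runs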;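 also: compound exposure lasted between 18 and 24 h rather than exactly 24 h; 100% = carrier-treated control wells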); conditions: SK-BR-3 viability, CellTiter-Glo luminescence, at 10 µM, stronger effect = lower value
# [2] = HUVEC growth inhibition – cell-based, human, primary screen (AID 575;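 active = viability at or below 30% in both replicate assays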;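 also: 100% = median of untreated cell wells with 0.1% DMSO on each plate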); conditions: HUVEC proliferation, CellTiter-Glo luminescence, 72 h; at 10 µM; stronger effect = lower value
# Procedure, shortened: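 Test system: HUVEC primary cells. Quantity: 1250 endothelial cells in each well. Dosing: single-point 10 µM, DMSO 0.1% final. Incubation: 72 h treatment at 37 °C. Measured by: CTG luminescence. Control set: DMSO cell controls and MePR drug controls. Plate: collagen-coated 384-well format.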
# [3] = H69AR cell proliferation blockers – human, duplicate replicates, primary screen (AID 580;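 active = viability at or under a set limit in both replicates, limit being median viability minus 3 SD, cut at about 48% in these data, passing the limit was not always enough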;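 also: 100% = mean luminescence of untreated wells and 0% = no signal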); conditions: H69AR lung tumor cells viability, ATP luminescence, 72 h; at 10 µM; stronger effect = lower value
# [4] = MRP1 drug-resistance reversers in H69AR cells – cell-based, doxorubicin co-treatment, pilot screen (AID 601); conditions: CellTiter-Glo, 72 h, at 10 µM; for differential viability (reversal): stronger effect = higher value
# [5] = yeast transport mutant growth inhibition pilot in 384-well plates, post-Golgi transport modulator project (AID 636; in the data active = inhibition above about 31%); conditions: absorbance 615 nm, about 18 h, stronger effect = higher value
# [6] = growth suppression of yeast trafficking mutant, preliminary HTS, modulators of trafficking downstream of Golgi apparatus project, 1536-format plate, OD 615 nm (AID 637; in the data active = inhibition above about 30%); conditions: yeast transport mutant growth, absorbance 615 nm, 18 h; stronger effect = higher value
# [7] = H69AR cells + 2 uM doxorubicin, measured here: viability with 2 uM doxorubicin, stronger effect = lower value
# [8] = H69AR cells, compound alone cytotoxicity
SMILES,viability [1],viability [2],viability [3],differential viability (reversal) ([4]; H69AR cells + 2 uM doxorubicin),"viability [4, 7]","viability [4, 8]",inhibition [5],inhibition [6]
COc1ccc(N2CCN(C(=O)Cc3ccc(-n4c(=O)[nH]c5ccccc5c4=O)cc3)CC2)cc1,103% (inactive),75.8% (inactive),94.7% (inactive),3.2% (inactive),91.5%,94.7%,0.26% (inactive),-3.11% (inactive)
CC(=N\O)/C(CN(C)C)=N/O,97% (inactive),88.7% (inactive),91.5% (inactive),-6.4% (inactive),97.9%,91.5%,-1.78% (inactive),25.6% (inactive)
COc1cccc(OCC(=O)Nc2ccccc2C(N)=O)c1,110% (inactive),99.9% (inactive),97% (inactive),13.1% (inactive),83.9%,97%,-1.51% (inactive),1.13% (inactive)
CC(C)CC1NC(=O)N(CC(=O)N2CCN(S(=O)(=O)c3ccc(Cl)cc3)CC2)C1=O (stereo unspecified),97% (inactive),91.7% (inactive),96.4% (inactive),-19.2% (inactive),116%,96.4%,0% (inactive),5.83% (inactive)
CC(C)OC(=O)CSc1nnc(-c2cccnc2)n1Cc1ccccc1,86% (inactive),105% (inactive),89.9% (inactive),9.68% (inactive),80.2%,89.9%,-5.81% (inactive),0.18% (inactive)
COc1ccccc1CNC(=O)C(C)NS(=O)(=O)c1ccccc1 (stereo unspecified),113% (inactive),106% (inactive),87.1% (inactive),-11% (inactive),98.1%,87.1%,-7.4% (inactive),-0.73% (inactive)
FC(F)(F)c1ccc(Sc2nnc(-c3cccs3)n2CC2CCCO2)nc1 (stereo unspecified),68% (inactive),104% (inactive),94.5% (inactive),6.06% (inactive),88.4%,94.5%,-8.22% (inactive),2% (inactive)
O=C1CC(c2ccccc2)NC(=O)N1 (stereo unspecified),78% (inactive),105% (inactive),98.8% (inactive),2.63% (inactive),96.1%,98.8%,-7.26% (inactive),-0.36% (inactive)
c1coc(-c2nnc(-c3cccs3)o2)c1,106% (inactive),110% (inactive),102% (inactive),14% (inactive),87.9%,102%,-5.33% (inactive),0% (inactive)
CCc1cccc(NC(=O)CN(C)S(=O)(=O)c2cccc3nsnc23)c1,92% (inactive),90.3% (inactive),91.8% (inactive),7.68% (inactive),84.1%,91.8%,-5.68% (inactive),-2.55% (inactive)
CCOC(=O)C(C(C)=O)c1nc(C)nc2c1nnn2Cc1ccccc1Cl (stereo unspecified),58% (inactive),71.7% (inactive),79.4% (inactive),-9.73% (inactive),89.1%,79.4%,1.08% (inactive),-2.18% (inactive)
CN/C=C1\C(=O)C(C)(C)Oc2ccc3ccc(=O)oc3c21,112% (inactive),91.5% (inactive),87.9% (inactive),0.24% (inactive),87.7%,87.9%,-6.53% (inactive),0.18% (inactive)
Nc1nc(N)c2nc(-c3ccccc3)c(N)nc2n1,128% (inactive),90.5% (inactive),73.3% (inactive),-4.71% (inactive),78%,73.3%,-2.08% (inactive),1.5% (inactive)
CCOC(=O)c1c(C)[nH]c(C(=O)Cn2c(=O)c3c(ncn3CC)n(Cc3ccccc3)c2=O)c1C,89% (inactive),98% (inactive),85.2% (inactive),-4.88% (inactive),90.1%,85.2%,-6.35% (inactive),-2.73% (inactive)
COc1ccc(CCNC(=O)CSCc2n[nH]c(=O)[nH]2)cc1OC,110% (inactive),89.3% (inactive),88.5% (inactive),-0.08% (inactive),88.6%,88.5%,-10.7% (inactive),0% (inactive)
CC1CN(C(=O)CSc2nnc(-c3ccc(Cl)cc3)n2C)CC(C)O1 (stereo unspecified),78% (inactive),110% (inactive),99.5% (inactive),5.23% (inactive),94.2%,99.5%,-6.08% (inactive),2.91% (inactive)
O=C(O)Cc1ccc(-c2ccccc2)cc1,112% (inactive),84.3% (inactive),85.7% (inactive),-0.76% (inactive),86.4%,85.7%,-2.21% (inactive),5.33% (inactive)
O=C(CSc1nnc(-c2ccccn2)n1Cc1ccccc1)N1CCCC1,109% (inactive),104% (inactive),98.8% (inactive),10.9% (inactive),87.9%,98.8%,-8.67% (inactive),-6% (inactive)
O=C(Nc1cnn(Cc2ccc(F)cc2)c1)c1cnccn1,117% (inactive),85.2% (inactive),98.8% (inactive),1.69% (inactive),97.1%,98.8%,-2.34% (inactive),3.93% (inactive)

SMILES,viability [1],viability [2],viability [3],differential viability (reversal) ([4]; H69AR cells + 2 uM doxorubicin),"viability [4, 7]","viability [4, 8]",inhibition [5],inhibition [6]
O=C(C1CCCCC1)N1CC(=O)N2CCc3ccccc3C2C1 (stereo unspecified),104% (inactive),107% (inactive),96.7% (inactive),-3.46% (inactive),100%,96.7%,-0.91% (inactive),-0.83% (inactive)
C=CCn1c(SCC(=O)Nc2ccc3c(c2)OCO3)nc2ccccc2c1=O,73% (inactive),83.9% (inactive),84.2% (inactive),2.04% (inactive),82.1%,84.2%,-3.84% (inactive),-1.27% (inactive)
COc1ccc(-n2nc3cc(C)c(N)c(Br)c3n2)cc1,74% (inactive),85.6% (inactive),65.5% (inactive),-33.4% (inactive),98.9%,65.5%,-6.3% (inactive),-1.45% (inactive)
CCCCc1nc(NCCN2CCOCC2)c(C#N)c2c1COC(C)(C)C2,76% (inactive),94.1% (inactive),91.6% (inactive),4.02% (inactive),87.5%,91.6%,5.48% (inactive),6.77% (inactive)
O=C(NCCCN1CCCC1=O)c1ccc2c(=O)n(Cc3ccco3)c(=S)[nH]c2c1,97% (inactive),105% (inactive),99.6% (inactive),7.89% (inactive),91.7%,99.6%,1.95% (inactive),10.5% (inactive)
CCOC(=O)c1ccc(NS(=O)(=O)c2ccc3c(c2)CCCN3C(C)=O)cc1,118% (inactive),104% (inactive),89.8% (inactive),-8.91% (inactive),98.7%,89.8%,0.91% (inactive),-0.16% (inactive)
Cc1ccc2[nH]c3c(=O)n(CCCN4CCN(C)CC4)cnc3c2c1,115% (inactive),99.9% (inactive),95.5% (inactive),2.28% (inactive),93.2%,95.5%,-4.67% (inactive),0% (inactive)
Cc1cc(C)cc(NC(=O)CN(C)S(=O)(=O)c2cnc[nH]2)c1,113% (inactive),104% (inactive),100% (inactive),8.86% (inactive),91.3%,100%,-2.13% (inactive),-6.36% (inactive)
CCn1nnnc1SCC(=O)N1c2ccccc2CCc2ccccc21,86% (inactive),99.1% (inactive),86.7% (inactive),-5.9% (inactive),92.6%,86.7%,-9.07% (inactive),-0.18% (inactive)
CCOc1cc(C(=O)N(C)Cc2cc3cc(OC)ccc3[nH]c2=O)cc(OCC)c1OCC,88% (inactive),114% (inactive),95.1% (inactive),-1.01% (inactive),96.2%,95.1%,-4.46% (inactive),17.3% (inactive)
CCc1c(C(=O)Nc2ncn(Cc3cccc(C)c3)n2)csc1C,105% (inactive),112% (inactive),85.6% (inactive),4.33% (inactive),81.3%,85.6%,-2.84% (inactive),-1.64% (inactive)
Cc1nc(NC(=O)C23CCC(C)(C(=O)O2)C3(C)C)sc1C (stereo unspecified),133% (inactive),107% (inactive),99.2% (inactive),13.9% (inactive),85.4%,99.2%,-2.99% (inactive),0.16% (inactive)
Cc1nc2sccn2c(=O)c1CCN1CCC(=C(c2ccccc2)c2ccc(F)cc2)CC1,160% (inactive),3.02% (active),81.9% (inactive),-12.5% (inactive),94.5%,81.9%,-0.13% (inactive),24.5% (inactive)
CCCC(=O)Nc1cc(-c2nnc(OC)c3ccccc23)ccc1N1CCOCC1,109% (inactive),84.6% (inactive),94.5% (inactive),-7.97% (inactive),102%,94.5%,0.96% (inactive),3.71% (inactive)
Cn1cnnc1Sc1nc2c(c(=O)n(C)c(=O)n2C)n1Cc1ccccc1Cl,72% (inactive),98.5% (inactive),90.3% (inactive),-2.15% (inactive),92.4%,90.3%,-3.7% (inactive),0.91% (inactive)
Cc1nc(SCC(=O)Nc2cc(C)on2)c2c3c(sc2n1)CCCC3,66.5% (inactive),78.5% (inactive),30.4% (active),6.21% (inactive),24.2%,30.4%,-2.97% (inactive),-1.11% (inactive)
Cc1noc(C)c1CSc1nc2ccccc2s1,82% (inactive),80.8% (inactive),67.8% (inactive),-3.12% (inactive),70.9%,67.8%,-1.43% (inactive),-4.1% (inactive)
Nc1nc2c(ncn2COCCO)c(=O)[nH]1,97% (inactive),86.9% (inactive),98.9% (inactive),3.38% (inactive),95.5%,98.9%,0.65% (inactive),3% (inactive)
